A short description of data set [1]: Cmax in non-antibioticc-treated C57Bl/6J mouse at 0.3 mg/kg, iv and measured after 5 mins to 24 hrs by LC/MS-SRM analysis. It is filed as ADME, organism-based. Set-up: dose 0.3 mg/kg, route intravenous. The settings on record: in vivo. The gist of the method: (§1)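 Non-antibiotic-treated C57Bl/6J mice given a single i.v. dose of 0.3 mg/kg; n = 3 per time point. Bled at 5, 10, 30 min and 1, 2, 4, 8, 24 h. Plasma mixed with 2 volumes acetonitrile containing internal standard, centrifuged, supernatant quantified by LC/MS-SRM.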

The subject of data set [2] is Clostridioides difficile. Description: Suppression of relapse of Clostridioides difficile 630 infection in cefoperazone-treated C57BL/6J mouse model of recurrent Clostridioides difficile 630 infection assessed as reduction in group-Bacteroidaceae level at 5 mg/kg, po for 5 days from day 4 to 9 after infection with spores measured on day day 14. It is filed as functional, organism-based. The method in brief: (§2)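 Recurrent CDI model in cefoperazone-treated C57BL/6J mice challenged with strain 630 and gavaged on days 4–9 (n = 6 per group). Cecal tissue snips collected at necropsy underwent 16S rRNA gene community sequencing on Illumina MiSeq.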

A short description of data set [3]: Clearance in non-antibioticc-treated C57Bl/6J mouse at 0.3 mg/kg, iv and measured after 5 mins to 24 hrs by LC/MS-SRM analysis. The format is ADME, organism-based. The settings on record: in vivo. The gist of the method: as §1
A short description of data set [4]: Oral bioavailability in cefoperazone-treated C57Bl/6J mouse at 1 mg/kg dosed each day for 5 days by LC/MS-SRM analysis. The format is ADME, organism-based. The note with it: in vivo.
Data set [5] relates to Clostridioides difficile. Briefly: Suppression of relapse of Clostridioides difficile 630 infection in cefoperazone-treated C57BL/6J mouse model of recurrent Clostridioides difficile 630 infection assessed as reduction in body weight loss at 5 mg/kg, po for 5 days from day 4 to 9 after infection with spores. The format is functional, organism-based. The gist of the method: (§3)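 Five-week-old C57BL/6J mice of both sexes given cefoperazone 0.5 mg/ml in drinking water for 5 days, then a 2-day washout. Oral challenge with C. difficile 630 spores on day 0. Oral gavage in 2-(hydroxypropyl)-cyclodextrin vehicle on days 4–9; n = 6 per group. Body weight recorded daily. Feces or cecal contents suspended 1:10 in PBS, serially diluted and plated on TCCFA, incubated anaerobically at 37°C for 24 h; results as CFU/g.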

A short description of data set [6]: Effect on gut microbiota in cefoperazone-treated C57BL/6J mouse model of recurrent Clostridioides difficile 630 infection assessed as increase in alpha-diversity at 5 mg/kg, po for 5 days from day 4 to 9 after infection with spores measured on day day 14 by 16S rRNA Illumina sequencing analysis. It is filed as ADME, organism-based. The note with it: in vivo, 120 h. The method in brief:
as §2

The nature of data set [7]: Tmax in non-antibioticc-treated C57Bl/6J mouse at 0.3 mg/kg, iv and measured after 5 mins to 24 hrs by LC/MS-SRM analysis. The format is ADME, organism-based. The note with it: in vivo. The method in brief: as §1
Data set [8] deals with Clostridioides difficile. Description: Suppression of relapse of Clostridioides difficile 630 infection in cefoperazone-treated C57BL/6J mouse model of recurrent Clostridioides difficile 630 infection assessed as reduction in microbial load (total vegetative cells plus spores) in cecal content at 5 mg/kg, po for 5 days from day 4 to 9 after infection with spores measured on day day 14. It is filed as functional, organism-based. The gist of the method: as §3

Data set [9] is described as follows: MRT in cefoperazone-treated C57Bl/6J mouse at 1 mg/kg, po dosed each day for 5 days by LC/MS-SRM analysis. The format is ADME, organism-based. The note with it: in vivo. The gist of the method:
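C57Bl/6J mice pre-treated with cefoperazone 0.5 mg/mL in drinking water for 10 days, then a 2-day washout. Oral dose of 1 mg/kg given daily for 5 days. Bled at 5, 10, 30 min and 1, 2, 4, 10, 24 h after dosing on the first and final days; n = 3 per time point. Plasma mixed with 2 volumes acetonitrile containing internal standard, centrifuged, supernatant analysed by LC/MS-SRM.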

The nature of data set [10]: AUC in non-antibioticc-treated C57Bl/6J mouse at 0.3 mg/kg, iv and measured after 5 mins to 24 hrs by LC/MS-SRM analysis. The format is ADME, organism-based. On the set-up: time upper 24 hr, time lower 0.083 hr, dose 0.3 mg/kg, route intravenous. The note with it: in vivo. The gist of the method:
as §1

Data set [11] is described as follows: Ratio of Cmin in cecum of cefoperazone-treated C57Bl/6J mouse at 1 mg/kg, po dosed each day for 5 days and measured over 24 hrs post last dose by LC/MS-SRM analysis to MIC for antimicrobial activity against Clostridioides difficile CD10463 incubated for 20 to 24 hrs by broth microdilution method. The settings on record: in vivo. The format is ADME, organism-based. On the technique in general: Dilution methods test growth across graded concentrations, often in twofold steps.

The subject of data set [12] is Clostridioides difficile. Description: Antimicrobial activity against Clostridioides difficile CD10463 incubated for 20 to 24 hrs by broth microdilution method. It is filed as functional. The method in brief:
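Broth microdilution in pre-reduced BHIS using two-fold serial dilutions and ~5 × 10⁵ cfu/mL inoculum. Incubated 20–24 h at 37°C, anaerobic (8% H₂, 8% CO₂, 84% N₂). MIC read by the Lambert-Pearson method; duplicates.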

Data set [13] has as its system Clostridioides difficile. Briefly: Suppression of relapse of Clostridioides difficile 630 infection in cefoperazone-treated C57BL/6J mouse model of recurrent Clostridioides difficile 630 infection assessed as incidence of animals with microbial load (total vegetative cells plus spores) load below the limit of detection at 5 mg/kg, po for 5 days from day 4 to 9 after infection with spores measured on day 13 post drug cessation. The format is functional. The method in brief: as §3

A short description of data set [14]: Cmax in cecum of cefoperazone-treated C57Bl/6J mouse at 1 mg/kg, po dosed each day for 5 days and measured at 4 hrs post last dose by LC/MS-SRM analysis. It is filed as ADME, organism-based, Caecum. On the set-up: dose 1 mg/kg, route oral. The method in brief: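 Cefoperazone-pretreated mice (0.5 mg/mL in drinking water, 10 days; 2-day washout) dosed orally at 1 mg/kg daily for 5 days. On the final day, mice euthanized at 30 min, 4 h and 24 h post-dose and cecal contents collected. Samples homogenized in 4 volumes acetonitrile containing internal standard, centrifuged, supernatant analysed by LC/MS-SRM.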

In brackets after ≈: the same amount, converted by molar mass. Activity calls are given as the source filed them. The rule behind the calls is not given here.

With `O=C(Nc1cc(C(F)(F)F)c(Oc2ccc(Cl)cc2)c(C(F)(F)F)c1)c1cc(Cl)cc(Cl)c1O`, the Cmax came out at 1630 nM in [1] and 50 µM in data set [14]. Further, the outcome with Clostridioides difficile [2], in the data set with Clostridioides difficile [5] and in the data set on Clostridioides difficile [8] was Active. Also, the clearance in data set [3] worked out at 1 mL/min/kg. This molecule showed a bioavailability in data set [4] of 76%. Besides, the results for the Activity entry (in data set [6]; in the data set with Clostridioides difficile [13]) were “Non-Toxic” and 50%, respectively. Moreover, in [7], the Tmax was 10.2 min. The same molecule came in with an MRT in data set [9] of 9.7 h. The AUC in data set [10] is 9.23 µM·h. For the same molecule, the Ratio in data set [11] is listed as 100. This molecule registered an MIC with Clostridioides difficile [12] of 0.03 µM (≈ 0.0163 µg/mL).

As usually defined, the Cmax is the maximum level reached in the sampled fluid or tissue. By clearance is commonly meant the volume of plasma or blood freed of the substance per unit of time. Read a high clearance as efficient removal. As usually defined, the bioavailability is the share of a dose that reaches the circulation, judged against a reference dose that is usually intravenous. The Tmax is the time at which the peak concentration occurs. Broadly, the MRT is a mean duration of stay, worked out from the concentration-time curve. The AUC is concentration integrated over time. The low end stands for low exposure, the high end for high exposure. For orientation: MIC means the lowest concentration that inhibits growth of the organism. A higher MIC goes with a need for much substance.
